Data taken from paper PMC11601626 (bioRxiv, 2024).
Substitutions are numbered along the chain they refer to. In names and notes the source's numbering stands.

Tests used:
[1] = test system: HeLa cells (control and ∆PHRF1); assay: Zeocin DNA damage recovery assay, γH2A.X intensity/nucleus, HeLa; assay type: cell-based, human; settings: qGAM; 50 μg/mL zeocin 30 minutes, washout 0-26 h; p-value 4.79x10-5 (Wald)
HCT116 cells [2] = assay: Colony formation assay under zeocin; assay type: cell-based, human; settings: ∆PHRF1 HCT116 cells, complemented; effect greater with WT than P221L
Outline: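 Cells were Control+EV, ∆PHRF1+EV, and ∆PHRF1 complemented with 3XFlag-PHRF1 WT or P221L. They were harvested near 70% confluence and seeded at 500 cells/well in biological triplicate, then left to adhere overnight at 37°C. Medium was replaced with zeocin at 0, 0.375, 0.75 and 1.5 µg/mL for 9 days undisturbed. Cells were fixed in 4% formaldehyde and stained with 0.5% crystal violet; growth area was measured per imaged well.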

HCT116 cells [3] = assay: Live-cell imaging growth analysis; assay type: cell-based, human; settings: ∆PHRF1 HCT116 cells, complemented; no zeocin; Incucyte, one week; n = 3
Outline: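 Control+EV, ∆PHRF1+EV and WT- or P221L-complemented ∆PHRF1 lines were grown in McCoy's 5A with 10% FBS and penicillin/streptomycin at 37°C, 5% CO₂. They were harvested near 70% confluence and seeded at 1,000 cells/well in biological triplicate. Imaging began immediately: every 4 h for one week, 10X objective, four fields per well. Confluence was scored as percentage of area occupied by cells.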

[4] = molecular target: unmodified biotinylated nucleosome (EpiCypher) (human) (UniProt P68431); assay: BLI
GST-PHRF1^RP(P221L) = assay: Histone peptide microarray with GST-PHRF1^RP; assay type: binding, human; settings: over 300 differentially-modified histone peptides
[5] = test system: differentially modified biotinylated nucleosomes; assay: Nucleosome pulldown assay; assay type: binding; settings: 2.5 pmol protein, 12.5 pmol nucleosomes, pH 7.5, 4°C overnight
Outline: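 Binding buffer: 50 mM Tris-HCl pH 7.5, 150 mM NaCl, 0.5% BSA, 0.1% NP-40, 10% glycerol. GST-PHRF1 RP, PHD or RP(P221L) was mixed with the modified biotinylated nucleosomes. Beads were washed three times in binding buffer, 5 min each at 4°C with rotation, then taken up in SDS loading dye. Immunoblots used anti-GST for PHRF1 and anti-H3 for nucleosome presence.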

H3 (1–20)-FAM = assay: Histone peptide fluorescence polarization; assay type: binding; settings: protein 50 to 0.0061 μM, pH 8.0, KD n.d.
[6] = test system: biotinylated unmodified nucleosomes; assay: Biolayer interferometry; assay type: binding; settings: BLI; protein 25 to 1.625 μM; pH 7.0; 37°C; KD n.d.
[7] = test system: differentially modified biotinylated nucleosomes; assay: dCypher nucleosome alphascreen binding assay; settings: GST-PHRF1^RP 3 nM, nucleosomes 10 nM, duplicate

Molecule: Cc1c(N)nc([C@H](CC(N)=O)NC[C@H](N)C(N)=O)nc1C(=O)N[C@H](C(=O)N[C@H](C)[C@@H](O)[C@H](C)C(=O)N[C@H](C(=O)NCCC1=N[C@@H](c2nc(C(=O)NCCCCN=C(N)N)cs2)CS1)[C@@H](C)O)[C@@H](O[C@@H]1O[C@@H](CO)[C@@H](O)[C@H](O)[C@@H]1O[C@H]1O[C@H](CO)[C@@H](O)[C@H](OC(N)=O)[C@@H]1O)c1cnc[nH]1 [zeocin, phleomycin D1]
- Parametric Coefficient, γH2A.X intensity/nucleus, ∆PHRF1 vs Control [1]: −345.25

Molecule: 3XFlag-PHRF1^WT: N-terminally 3XFlag-tagged PHRF1 expressed by lentivirus in HCT116 ∆PHRF1 cells
- rescue of colony growth at 0.375 μg/mL zeocin, in words (HCT116 cells [2]): partial rescue of growth
- rescue of growth under normal conditions, in words (HCT116 cells [3]): largely rescued the growth defects

Molecule: 3XFlag-PHRF1^P221L: 3XFlag-tagged PHRF1 P221L mutant expressed by lentivirus in HCT116 ∆PHRF1 cells
- rescue of colony growth at 0.375 μg/mL zeocin, in words (HCT116 cells [2]): partial rescue of growth
- rescue of growth under normal conditions, in words (HCT116 cells [3]): partially rescuing the growth phenotype

Molecule: GST-PHRF1^RP (RING-PHD region of PHRF1, residues 107-232) (from UniProt Q9P1Y6 107-232) (domain or fragment)
- Kd [4]: 1010 nM

B1: GST-PHRF1^RP(P221L): GST-PHRF1^RP with P221 mutated to leucine (protein)
chain: SCPICLNAFRDQAVGTPENCAHYFCLDCIVEWSKNANSCPVDRTLFKCICIRAQFGGKILRKIPVENTKASEEEEDPTFCEVCGRSDREDRLLLCDGCDAGYHMECLDPPLQEVLVDEWFCPECAA
modifications: left off: GST, end not stated, kept
- binding to histone peptides, in words (GST-PHRF1^RP(P221L)): virtually no binding to any histone peptide on the microarray
- nucleosome interaction of P221L mutant, in words [5]: abolished all nucleosome interaction
- binding to H3 1–20(FAM), in words (H3 (1–20)-FAM): little to no observable binding
- binding to nucleosomes, in words [6]: no detectable binding to nucleosomes

B2: GST-PHRF1^RP: GST-tagged PHRF1 RING-PHD region, residues 107–232 of PHRF1 (protein)
chain: B1 chain with L115P
modifications: left off: GST, end not stated, kept
- nucleosome binding, H3K9me3 versus unmodified, in words [7]: heightened binding
